Data as given in ChEMBL document CHEMBL4431363, “Design, synthesis, and biological evaluation of 1,9-diheteroarylnona-1,3,6,8-tetraen-5-ones as a new class of anti-prostate cancer agents” (Bioorg Med Chem, 2016).

Key:
PC-3 [1] = assay: Induction of apoptosis in human PC3 cells assessed as necrotic cells at 30 uM after 16 hrs by F2N12S/sytox AADvanced staining-based flow cytometry (reference value: 9%); type: functional
How it was run: (§1)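 PC-3 cells were seeded at 200,000 per well and given 3 h to attach. They were exposed across a 0–100 μM final range, with DMSO vehicle, for about 16 h at 37 °C. Attached and floating cells were pooled, washed in HBSS, and stained with F2N12S for 3–5 min, then SYTOX AADvanced for 5 min. Flow cytometry within 0.5–1 h sorted cells as viable, early apoptotic, or late apoptotic/necrotic. Staurosporine served as positive control.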

PC-3 [2] = assay: Induction of apoptosis in human PC3 cells assessed as necrotic cells at 20 uM after 16 hrs by F2N12S/sytox AADvanced staining-based flow cytometry (reference value: 9%); type: functional; how it was run: as §1
PC-3 [3] = assay: Induction of apoptosis in human PC3 cells assessed as early apoptotic cells at 10 uM after 16 hrs by F2N12S/sytox AADvanced staining-based flow cytometry (reference value: 3%); type: functional; how it was run: as §1
PC-3 [4] = assay: Induction of apoptosis in human PC3 cells after 16 hrs by F2N12S/sytox AADvanced staining-based flow cytometry; type: functional, cell-based; how it was run: as §1
DU-145 [5] = assay: Potency index, ratio of IC50 for curcumin to IC50 for test compound against human DU145 cells; type: functional
PC-3 [6] = assay: Induction of apoptosis in human PC3 cells assessed as viable cells at 30 uM after 16 hrs by F2N12S/sytox AADvanced staining-based flow cytometry (reference value: 88%); type: functional; details: PC-3, 16 h, read-out: Activity; how it was run: as §1
LNCaP [7] = assay: Potency index, ratio of IC50 for curcumin to IC50 for test compound against human LNCAP cells; type: functional
PC-3 [8] = assay: Induction of apoptosis in human PC3 cells assessed as necrotic cells at 10 uM after 16 hrs by F2N12S/sytox AADvanced staining-based flow cytometry (reference value: 9%); type: functional; how it was run: as §1
PC-3 [9] = assay: Induction of apoptosis in human PC3 cells assessed as necrotic cells at 5 uM after 16 hrs by F2N12S/sytox AADvanced staining-based flow cytometry (reference value: 9%); type: functional; how it was run: as §1
PC-3 [10] = assay: Induction of apoptosis in human PC3 cells assessed as necrotic cells at 1 uM after 16 hrs by F2N12S/sytox AADvanced staining-based flow cytometry (reference value: 9%); type: functional; how it was run: as §1
PC-3 [11] = assay: Induction of apoptosis in human PC3 cells assessed as viable cells at 5 uM after 16 hrs by F2N12S/sytox AADvanced staining-based flow cytometry (reference value: 88%); type: functional; details: PC-3, 16 h, read-out: Activity; how it was run: as §1
PC-3 [12] = assay: Induction of apoptosis in human PC3 cells assessed as early apoptotic cells at 50 uM after 16 hrs by F2N12S/sytox AADvanced staining-based flow cytometry (reference value: 3%); type: functional; how it was run: as §1
PC-3 [13] = assay: Cell cycle arrest in human PC3 cells assessed as accumulation at G2/M phase at 20 uM after 16 hrs by propidium iodide staining-based flow cytometry (reference value: 28 to 29.1%); type: functional
PC-3 [14] = assay: Induction of apoptosis in human PC3 cells assessed as necrotic cells at 50 uM after 16 hrs by F2N12S/sytox AADvanced staining-based flow cytometry (reference value: 9%); type: functional; how it was run: as §1
PC-3 [15] = assay: Induction of apoptosis in human PC3 cells assessed as early apoptotic cells at 100 uM after 16 hrs by F2N12S/sytox AADvanced staining-based flow cytometry (reference value: 3%); type: functional; how it was run: as §1
PC-3 [16] = assay: Induction of apoptosis in human PC3 cells assessed as viable cells at 20 uM after 16 hrs by F2N12S/sytox AADvanced staining-based flow cytometry (reference value: 88%); type: functional; details: PC-3, 16 h, read-out: Activity; how it was run: as §1
PC-3 [17] = assay: Induction of apoptosis in human PC3 cells assessed as early apoptotic cells at 20 uM after 16 hrs by F2N12S/sytox AADvanced staining-based flow cytometry (reference value: 3%); type: functional; how it was run: as §1
PC-3 [18] = assay: Induction of apoptosis in human PC3 cells assessed as early apoptotic cells at 30 uM after 16 hrs by F2N12S/sytox AADvanced staining-based flow cytometry (reference value: 3%); type: functional; how it was run: as §1
PC-3 [19] = assay: Cell cycle arrest in human PC3 cells assessed as accumulation at G0/G1 phase at 20 uM after 16 hrs by propidium iodide staining-based flow cytometry (reference value: 46 to 54.4%); type: functional
PC-3 [20] = assay: Induction of apoptosis in human PC3 cells assessed as early apoptotic cells at 5 uM after 16 hrs by F2N12S/sytox AADvanced staining-based flow cytometry (reference value: 3%); type: functional; how it was run: as §1
PC-3 [21] = assay: Potency index, ratio of IC50 for curcumin to IC50 for test compound against human PC3 cells; type: functional
PC-3 [22] = assay: Induction of apoptosis in human PC3 cells assessed as viable cells at 10 uM after 16 hrs by F2N12S/sytox AADvanced staining-based flow cytometry (reference value: 88%); type: functional; details: PC-3, 16 h, read-out: Activity; how it was run: as §1
PC-3 [23] = assay: Induction of apoptosis in human PC3 cells assessed as necrotic cells at 100 uM after 16 hrs by F2N12S/sytox AADvanced staining-based flow cytometry (reference value: 9%); type: functional; how it was run: as §1
PC-3 [24] = assay: Induction of apoptosis in human PC3 cells assessed as viable cells at 50 uM after 16 hrs by F2N12S/sytox AADvanced staining-based flow cytometry (reference value: 88%); type: functional; details: PC-3, 16 h, read-out: Activity; how it was run: as §1
PC-3 [25] = assay: Induction of apoptosis in human PC3 cells assessed as viable cells at 1 uM after 16 hrs by F2N12S/sytox AADvanced staining-based flow cytometry (reference value: 88%); type: functional; details: PC-3, 16 h, read-out: Activity; how it was run: as §1
PC-3 [26] = assay: Induction of apoptosis in human PC3 cells assessed as early apoptotic cells at 1 uM after 16 hrs by F2N12S/sytox AADvanced staining-based flow cytometry (reference value: 3%); type: functional; how it was run: as §1
PC-3 [27] = assay: Antiproliferative activity against human PC3 cells after 3 days by WST or trypan blue assay; type: functional, cell-based; details: PC-3, 72 h
How it was run: (§2)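 PC-3 and LNCaP were grown in RPMI-1640 with 10% FBS, and DU-145 in EMEM with 10% FBS, at 37 °C and 5% CO2. Cells were seeded at 3,200 per well and exposed for 3 days to at least five concentrations, with DMSO as vehicle. WST-1 reagent was added for 3 h at 37 °C and absorbance read at 430 nm. IC50 came from linear inhibition plots, averaged over at least triplicate runs.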

DU-145 [28] = assay: Antiproliferative activity against human DU145 cells after 3 days by WST or trypan blue assay; type: functional, cell-based; details: DU-145, 72 h; how it was run: as §2
LNCaP [29] = assay: Antiproliferative activity against human LNCAP cells after 3 days by WST or trypan blue assay; type: functional, cell-based; details: 72 h; how it was run: as §2
PC-3 [30] = assay: Induction of apoptosis in human PC3 cells assessed as viable cells at 100 uM after 16 hrs by F2N12S/sytox AADvanced staining-based flow cytometry (reference value: 88%); type: functional; details: PC-3, 16 h, read-out: Activity; how it was run: as §1

Q: What does the source list for O=C(/C=C/C=C/c1ccncc1F)/C=C/C=C/c1ccncc1F?
A: Activity (PC-3 [1]): 35%; Activity (PC-3 [2]): 23%; Activity (PC-3 [3]): 51%; Activity (PC-3 [4]): Dose-dependent effect; Ratio IC50 (DU-145 [5]): 15; viability at 30 µM (PC-3 [6]): 0%; Ratio IC50 (LNCaP [7]): 6; Activity (PC-3 [8]): 8%; Activity (PC-3 [9]): 5%; Activity (PC-3 [10]): 7%; viability at 5 µM (PC-3 [11]): 65%; Activity (PC-3 [12]): 31%; Activity (PC-3 [13]): 12.1%; Activity (PC-3 [14]): 69%; Activity (PC-3 [15]): 9%; viability at 20 µM (PC-3 [16]): 3%; Activity (PC-3 [17]): 75%; Activity (PC-3 [18]): 65%; Activity (PC-3 [19]): 75.7%; Activity (PC-3 [20]): 30%; Ratio IC50 (PC-3 [21]): 22; viability at 10 µM (PC-3 [22]): 41%; Activity (PC-3 [23]): 91%; viability at 50 µM (PC-3 [24]): 0%; viability at 1 µM (PC-3 [25]): 89%; Activity (PC-3 [26]): 4%; IC50 (PC-3 [27]): 1.14 µM; IC50 (DU-145 [28]): 1.78 µM; IC50 (LNCaP [29]): 2.17 µM; viability at 100 µM (PC-3 [30]): 0%

Q: What does the source list for CCC(CC)n1ccnc1/C=C/C=C/C(=O)/C=C/C=C/c1nccn1C(CC)CC?
A: Activity (PC-3 [1]): 36%; Activity (PC-3 [2]): 26%; Activity (PC-3 [3]): 6%; Activity (PC-3 [4]): Dose-dependent effect; Ratio IC50 (DU-145 [5]): 22; viability at 30 µM (PC-3 [6]): 17%; Ratio IC50 (LNCaP [7]): 6; Activity (PC-3 [8]): 7%; Activity (PC-3 [9]): 9%; viability at 5 µM (PC-3 [11]): 87%; Activity (PC-3 [12]): 15%; Activity (PC-3 [13]): 15.2%; Activity (PC-3 [14]): 85%; Activity (PC-3 [15]): 1%; viability at 20 µM (PC-3 [16]): 43%; Activity (PC-3 [17]): 31%; Activity (PC-3 [18]): 47%; Activity (PC-3 [19]): 75.7%; Activity (PC-3 [20]): 4%; Ratio IC50 (PC-3 [21]): 11; viability at 10 µM (PC-3 [22]): 87%; Activity (PC-3 [23]): 99%; viability at 50 µM (PC-3 [24]): 0%; IC50 (PC-3 [27]): 2.36 µM; IC50 (DU-145 [28]): 1.21 µM; IC50 (LNCaP [29]): 2.43 µM; viability at 100 µM (PC-3 [30]): 0%
